STAT1 act-1 – STAT1 signaling activation. activation (% of control), % at 5.5 µM. 200,000 compounds, 2.6% hits. NIH 3T3 STAT1-luciferase reporter, IFN-gamma, luminescence; 100% = IFN-gamma alone, no compound;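 active means activation above the screen-wide mean activation plus 3 SD, cut at about 130% in these data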
STAT3 act-1 – increases IL-6 driven STAT3 reporter signal. U3A cells, IL-6 STAT3-luciferase reporter, luminescence; 100% = signal with IL-6 EC80 alone. activation (% of control), % at 5.6 µM. 190,000 compounds, 0.91% hits;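 active means activation above the screen-wide mean of compound activation plus 3 SD, cut at about 130% in these data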
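Material: human U3A cells carrying STAT3-luciferase construct. Measured by: reporter luminescence signal. Timing: compound 1 h, then IL-6 6 h at 37 °C.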
STAT1 blocker – inhibitors of IFN-gamma induced STAT1 signaling. NIH 3T3 STAT1-luciferase reporter, luminescence. inhibition, % at 5.5 µM. 200,000 compounds, 0.35% hits;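 active means inhibition above a set limit, the mean inhibition across all tested compounds plus 3 SD, cut at about 34% in these data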
NF-kB expr up – compounds increasing NF-kB expression in human neuronal cells; NF-kB reporter expression; stronger effect = higher value; fold change at 12.5 µM; 190,000 compounds, 1.6% hits; in the data active means fold change above about 3.3
STAT3 inh – inhibitors of IL-6 induced STAT3 signaling; 190,000 compounds, 0.89% hits; AID 862; U3A cells, IL-6 STAT3-luciferase reporter, luminescence; host cell line lacks STAT1; inhibition, % at 5.5 µM;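 active means inhibition above the mean inhibition across all screened compounds plus 3 SD, cut at about 44% in these data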
APP 5'UTR act – APP 5'UTR luciferase reporter activation. SH-SY5Y APP 5'UTR luciferase reporter, luminescence; zero percent = DMSO vehicle wells. activation, % at 2 µM. 190,000 compounds, 1% hits. AID 1276;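 active means activation above a set limit, based on mean plus 3 SD of controls, cut at about 140% in these data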
STAT3 act-2 – confirmation of STAT3 signaling activators | U3A STAT3-luciferase reporter, IL-6 potentiation, luminescence; U3A cells lack STAT1; 100 means same as IL-6 alone | shares compounds with STAT3 act-1 | potentiation (% of control), % at 5.7 µM | AID 1267 | 1,200 compounds, 64% hits;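 active means percent activation of the STAT3 luciferase reporter above a set limit taken from the earlier primary screen, cut at about 130% in these data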
NFkB act 2 – counter-screen for STAT3 activators: NF-kappaB activation. shares compounds with STAT3 act-1. human cells, NF-kappaB reporter activation. activation (% of control), % at 5.7 µM. 1,200 compounds, 11% hits. AID 1309; in the data active means activation above about 120%;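 further: reporter induced by TNF-alpha stimulation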
STAT1 act-2 – STAT1 activation in STAT3 activator counter-screen; shares compounds with STAT3 act-1; NIH 3T3 STAT1-luciferase reporter, IFN-gamma, luminescence; activation (% of control), % at 5.7 µM; 1,200 compounds, 13% hits; AID 1318;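 active means activation above the solvent-only control well mean plus 3 SD, set per screening run, cut at about 120% in these data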
Large screens that a line does not name were inactive (follow-up assays come after a bar, where shown). Shown are actives, neighbours in structure and some others; about 5.1% of the full set was active somewhere.

CN(C)CCn1c(NC(=O)c2ccc(Cl)cc2)nc2ccccc21	STAT3 act-1 164 (no result: APP 5'UTR act) | STAT3 act-2 157 | NFkB act 2 inactive | STAT1 act-2 123
Cc1ccc(CSc2nnc(-c3ccccn3)n2C)cc1	none
[O-]/C(=C(\C(=S)Nc1cccc2ccccc12)[n+]1ccccc1)c1cccs1	STAT3 act-1 143 | STAT3 act-2 136 | NFkB act 2 inactive | STAT1 act-2 inactive
Cc1ccc(C)c(/C(O)=C2/C(=O)C(=O)N(CCN3CCOCC3)C2c2ccc(C)o2)c1 (stereo not given)	STAT3 act-1 136 | STAT3 act-2 inactive | NFkB act 2 inactive | STAT1 act-2 inactive
CC1CCN(S(=O)(=O)c2ccc3c(c2)C(=NO)c2cc(S(=O)(=O)N4CCC(C)CC4)ccc2-3)CC1	STAT3 act-1 136 | STAT3 act-2 inactive | NFkB act 2 131 | STAT1 act-2 inactive
CC1CC(C)CN(C(=O)CSCC(=O)Nc2nc(-c3cccs3)cs2)C1 (stereo not given)	STAT3 act-1 136.0 | STAT3 act-2 inactive | NFkB act 2 inactive | STAT1 act-2 inactive
O=C(NCCCN1CCOCC1)c1sc2ccccc2c1Cl	none
Cn1c(NCc2c(O)ccc3ccccc23)nc2ccccc21	none
O=C(NCc1ccc(-c2nc3ccccc3s2)cc1)c1cc2ccccc2o1	none
Cc1cc(Nc2nc(Cl)c(Cl)cc2Cl)n(-c2ccccc2)n1	STAT3 act-1 143 | STAT3 act-2 inactive | NFkB act 2 inactive | STAT1 act-2 inactive
COc1ccc(C(=O)NCc2nnc(SC)n2Cc2ccccc2)cc1	none
COc1ccc2ncn(-c3ccccc3)c2c1	STAT3 act-1 136 | STAT3 act-2 inactive | NFkB act 2 inactive | STAT1 act-2 inactive
O=C(C1CCN(Cc2cccs2)CC1)N1CCN(Cc2ccc3c(c2)OCO3)CC1	none
COc1ccc(/C=C/C(=O)N2CCCc3ccccc32)cc1	none
O=C(Nc1nc2c(s1)COc1ccccc1-2)c1cccs1	STAT3 act-1 139 | STAT3 act-2 inactive | NFkB act 2 154 | STAT1 act-2 136
CC1=NC(=O)C(N=Nc2cccc(O)c2)N1c1ccccc1 (stereo not given)	STAT3 act-1 185, NF-kB expr up 4.2 | STAT3 act-2 187 | NFkB act 2 inactive | STAT1 act-2 inactive
COc1cccc(Nc2c3c(nc4c(-c5ccccc5)c(C)nn24)CCC3)c1	none
FC(F)(F)c1nnc2c(Sc3ccccn3)nc3ccccc3n12	STAT3 act-1 141 | STAT3 act-2 146 | NFkB act 2 122 | STAT1 act-2 128
C=CCNc1sc(C(=O)c2ccccc2)c(N)c1-c1nc2ccccc2s1	STAT3 act-1 143 | STAT3 act-2 inactive | NFkB act 2 inactive | STAT1 act-2 inactive
COc1ccccc1N(CC(=O)NCC1CCCO1)C(=O)Cn1nnc(-c2cccs2)n1 (stereo not given)	none
Nc1nc(SCC(=O)Nc2cc(C(F)(F)F)ccc2N2CCOCC2)n[nH]1	none
COc1ccc(C(=O)Nc2nc3cc(OC)c(OC)cc3c(=O)[nH]2)cc1	none
CC(C)(C)n1nc2c(c1NC(=O)c1ccc(S(=O)(=O)N3CCCC3)cc1)CSC2	STAT3 act-1 152 | STAT3 act-2 145 | NFkB act 2 inactive | STAT1 act-2 inactive
COCc1cc(C)nc2sc(C(=O)NN)c(-n3cccc3)c12	STAT3 act-1 137 | STAT3 act-2 139 | NFkB act 2 inactive | STAT1 act-2 inactive
COc1ccc(S(=O)(=O)Nc2nc3c(s2)CCCC3)cc1	none
CCCOc1ccc(-c2nc(OC)c3ccccc3n2)cc1	STAT3 act-1 142.2 | STAT3 act-2 151.7 | NFkB act 2 inactive | STAT1 act-2 inactive
COc1ccc(NC(=O)c2ccccc2NC(=O)CSc2ccc(Cl)cc2)cc1	none

Bioassay records (PubChem)
